Measured values published in ChEMBL document CHEMBL4118021, “Studies of TAK1-centered polypharmacology with novel covalent TAK1 inhibitors” (Bioorg Med Chem, 2017).
The source made the active and inactive calls. No cut-off for these calls is given here.

What was measured:
[1] = target: Thioredoxin-like protein 1 (Homo sapiens) (UniProt O43396); experiment: Binding affinity to TXNL1 in human NCI-H23 cells at 1 uM by mass spectrometry based pull down assay; type: cell-based
[2] = target: Endothelial differentiation-related factor 1 (Homo sapiens) (UniProt O60869); experiment: Binding affinity to EDF1 in human NCI-H23 cells at 1 uM by mass spectrometry based pull down assay; type: cell-based
Chain of Endothelial differentiation-related factor 1 (Homo sapiens) (O60869 whole entry): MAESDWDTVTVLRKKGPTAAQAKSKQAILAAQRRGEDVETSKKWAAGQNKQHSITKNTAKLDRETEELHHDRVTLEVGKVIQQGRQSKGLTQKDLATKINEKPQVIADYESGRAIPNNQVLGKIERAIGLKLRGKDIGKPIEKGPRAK

[3] = target: Proteasome activator complex subunit 1 (Homo sapiens) (UniProt Q06323); experiment: Binding affinity to PSME1 in human NCI-H358 cells at 1 uM by mass spectrometry based pull down assay; type: cell-based
Chain of Proteasome activator complex subunit 1 (Homo sapiens) (Q06323 whole entry, one chain of several): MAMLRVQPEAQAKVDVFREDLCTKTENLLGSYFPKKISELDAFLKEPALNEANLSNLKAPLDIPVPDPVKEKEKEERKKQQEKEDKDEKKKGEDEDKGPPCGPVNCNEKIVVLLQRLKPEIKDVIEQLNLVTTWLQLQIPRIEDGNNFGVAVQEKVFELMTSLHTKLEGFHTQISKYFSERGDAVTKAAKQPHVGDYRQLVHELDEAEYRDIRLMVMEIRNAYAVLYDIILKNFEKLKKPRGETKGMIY

[4] = target: Thioredoxin-dependent peroxide reductase, mitochondrial (Homo sapiens) (UniProt P30048); experiment: Binding affinity to PRDX3 in human NCI-H23 cells at 1 uM by mass spectrometry based pull down assay; type: cell-based
Chain of Thioredoxin-dependent peroxide reductase, mitochondrial (Homo sapiens) (P30048 whole entry): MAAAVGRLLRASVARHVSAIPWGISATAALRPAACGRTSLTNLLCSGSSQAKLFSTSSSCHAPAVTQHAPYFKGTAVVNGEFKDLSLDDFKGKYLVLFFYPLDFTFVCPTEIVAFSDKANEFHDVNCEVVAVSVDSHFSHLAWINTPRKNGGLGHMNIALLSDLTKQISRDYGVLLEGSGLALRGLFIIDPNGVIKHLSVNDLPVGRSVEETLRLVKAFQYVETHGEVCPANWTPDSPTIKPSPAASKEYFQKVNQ

[5] = target: Dolichyl-diphosphooligosaccharide--protein glycosyltransferase subunit 1 (Homo sapiens) (UniProt P04843); experiment: Binding affinity to RPN1 in human NCI-H23 cells at 1 uM by mass spectrometry based pull down assay; type: cell-based
Chain of Dolichyl-diphosphooligosaccharide--protein glycosyltransferase subunit 1 (Homo sapiens) (P04843 whole entry): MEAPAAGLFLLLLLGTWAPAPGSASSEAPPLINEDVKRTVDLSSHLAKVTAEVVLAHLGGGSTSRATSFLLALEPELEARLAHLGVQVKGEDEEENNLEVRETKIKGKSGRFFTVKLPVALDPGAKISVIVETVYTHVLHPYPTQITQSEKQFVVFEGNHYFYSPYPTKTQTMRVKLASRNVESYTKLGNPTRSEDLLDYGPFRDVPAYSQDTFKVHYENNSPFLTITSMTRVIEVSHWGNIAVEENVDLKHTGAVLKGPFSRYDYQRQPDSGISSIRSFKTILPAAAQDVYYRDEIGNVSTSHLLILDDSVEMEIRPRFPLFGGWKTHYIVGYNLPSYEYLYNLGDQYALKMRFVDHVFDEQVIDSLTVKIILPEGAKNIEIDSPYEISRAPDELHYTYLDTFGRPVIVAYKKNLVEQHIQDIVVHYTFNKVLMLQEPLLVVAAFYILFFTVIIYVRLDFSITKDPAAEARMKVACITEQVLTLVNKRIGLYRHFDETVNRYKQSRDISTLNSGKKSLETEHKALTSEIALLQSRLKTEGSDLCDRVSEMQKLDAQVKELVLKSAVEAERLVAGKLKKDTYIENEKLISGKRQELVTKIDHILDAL

[6] = target: Peroxiredoxin-4 (Homo sapiens) (UniProt Q13162); experiment: Binding affinity to PRDX4 in human NCI-H23 cells at 1 uM by mass spectrometry based pull down assay; type: cell-based
[7] = target: Serine/threonine-protein phosphatase 2A catalytic subunit beta isoform (Homo sapiens) (UniProt P62714); experiment: Binding affinity to PPP2CB in human NCI-H358 cells at 1 uM by mass spectrometry based pull down assay; type: cell-based
Chain of Serine/threonine-protein phosphatase 2A catalytic subunit beta isoform (Homo sapiens) (P62714 whole entry, canonical isoform): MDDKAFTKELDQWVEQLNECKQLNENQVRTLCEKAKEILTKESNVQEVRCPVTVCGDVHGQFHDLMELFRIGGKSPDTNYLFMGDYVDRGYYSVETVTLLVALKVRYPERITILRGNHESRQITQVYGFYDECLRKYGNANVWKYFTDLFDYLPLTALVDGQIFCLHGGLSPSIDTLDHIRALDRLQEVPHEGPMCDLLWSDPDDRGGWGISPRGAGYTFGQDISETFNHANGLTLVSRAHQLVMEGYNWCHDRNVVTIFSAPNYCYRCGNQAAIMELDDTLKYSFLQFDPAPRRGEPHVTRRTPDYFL

[8] = target: Clathrin light chain A (Homo sapiens) (UniProt P09496); experiment: Binding affinity to CLTA in human NCI-H358 cells at 1 uM by mass spectrometry based pull down assay; type: cell-based
[9] = target: 14-3-3 protein epsilon (Homo sapiens) (UniProt P62258); experiment: Binding affinity to YWHAE in human NCI-H358 cells at 1 uM by mass spectrometry based pull down assay; type: cell-based
Chain of 14-3-3 protein epsilon (Homo sapiens) (P62258 whole entry): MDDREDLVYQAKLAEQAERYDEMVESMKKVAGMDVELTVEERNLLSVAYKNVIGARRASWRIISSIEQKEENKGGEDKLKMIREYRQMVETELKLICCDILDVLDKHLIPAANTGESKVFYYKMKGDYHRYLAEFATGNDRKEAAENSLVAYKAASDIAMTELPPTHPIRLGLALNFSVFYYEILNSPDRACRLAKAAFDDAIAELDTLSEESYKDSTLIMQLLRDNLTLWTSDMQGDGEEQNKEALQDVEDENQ

[10] = target: Phospholipid hydroperoxide glutathione peroxidase GPX4 (Homo sapiens) (UniProt P36969); experiment: Binding affinity to GPX4 in human NCI-H23 cells at 1 uM by mass spectrometry based pull down assay; type: cell-based
Chain of Phospholipid hydroperoxide glutathione peroxidase GPX4 (Homo sapiens) (P36969 whole entry): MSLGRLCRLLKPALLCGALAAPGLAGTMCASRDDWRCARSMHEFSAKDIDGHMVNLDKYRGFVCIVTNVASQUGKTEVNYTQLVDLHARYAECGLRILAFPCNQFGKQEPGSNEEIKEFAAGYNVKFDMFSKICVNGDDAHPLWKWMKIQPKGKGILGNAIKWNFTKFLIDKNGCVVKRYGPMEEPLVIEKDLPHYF

[11] = target: Trifunctional enzyme subunit alpha, mitochondrial (Homo sapiens) (UniProt P40939); experiment: Binding affinity to HADHA in human NCI-H358 cells at 1 uM by mass spectrometry based pull down assay; type: cell-based
Chain of Trifunctional enzyme subunit alpha, mitochondrial (Homo sapiens) (P40939 whole entry): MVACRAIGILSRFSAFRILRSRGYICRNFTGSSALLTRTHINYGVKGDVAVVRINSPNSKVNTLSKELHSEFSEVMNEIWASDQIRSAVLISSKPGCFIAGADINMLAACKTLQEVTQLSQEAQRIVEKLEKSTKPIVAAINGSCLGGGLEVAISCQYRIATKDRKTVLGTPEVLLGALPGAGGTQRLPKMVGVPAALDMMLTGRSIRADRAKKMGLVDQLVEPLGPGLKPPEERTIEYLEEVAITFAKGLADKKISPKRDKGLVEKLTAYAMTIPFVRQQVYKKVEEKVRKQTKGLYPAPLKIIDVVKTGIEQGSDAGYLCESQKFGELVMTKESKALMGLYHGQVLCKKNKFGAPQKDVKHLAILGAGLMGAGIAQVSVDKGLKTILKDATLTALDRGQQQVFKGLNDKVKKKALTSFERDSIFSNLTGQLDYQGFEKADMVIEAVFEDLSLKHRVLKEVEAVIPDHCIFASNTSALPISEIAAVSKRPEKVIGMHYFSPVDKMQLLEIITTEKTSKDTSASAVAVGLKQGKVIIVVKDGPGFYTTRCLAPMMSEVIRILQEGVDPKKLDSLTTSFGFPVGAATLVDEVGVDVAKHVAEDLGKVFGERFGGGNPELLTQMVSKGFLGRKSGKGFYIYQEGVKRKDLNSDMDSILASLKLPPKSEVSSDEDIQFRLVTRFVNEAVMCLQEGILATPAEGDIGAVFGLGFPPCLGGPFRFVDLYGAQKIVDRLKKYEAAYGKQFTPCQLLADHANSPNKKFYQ

[12] = target: Actin-related protein 2/3 complex subunit 1B (Homo sapiens) (UniProt O15143); experiment: Binding affinity to ARPC1B in human NCI-H358 cells at 1 uM by mass spectrometry based pull down assay; type: cell-based
[13] = target: Glutamine--fructose-6-phosphate aminotransferase [isomerizing] 1 (Homo sapiens) (UniProt Q06210); experiment: Binding affinity to GFPT1 in human NCI-H358 cells at 1 uM by mass spectrometry based pull down assay; type: cell-based
Chain of Glutamine--fructose-6-phosphate aminotransferase [isomerizing] 1 (Homo sapiens) (Q06210 whole entry): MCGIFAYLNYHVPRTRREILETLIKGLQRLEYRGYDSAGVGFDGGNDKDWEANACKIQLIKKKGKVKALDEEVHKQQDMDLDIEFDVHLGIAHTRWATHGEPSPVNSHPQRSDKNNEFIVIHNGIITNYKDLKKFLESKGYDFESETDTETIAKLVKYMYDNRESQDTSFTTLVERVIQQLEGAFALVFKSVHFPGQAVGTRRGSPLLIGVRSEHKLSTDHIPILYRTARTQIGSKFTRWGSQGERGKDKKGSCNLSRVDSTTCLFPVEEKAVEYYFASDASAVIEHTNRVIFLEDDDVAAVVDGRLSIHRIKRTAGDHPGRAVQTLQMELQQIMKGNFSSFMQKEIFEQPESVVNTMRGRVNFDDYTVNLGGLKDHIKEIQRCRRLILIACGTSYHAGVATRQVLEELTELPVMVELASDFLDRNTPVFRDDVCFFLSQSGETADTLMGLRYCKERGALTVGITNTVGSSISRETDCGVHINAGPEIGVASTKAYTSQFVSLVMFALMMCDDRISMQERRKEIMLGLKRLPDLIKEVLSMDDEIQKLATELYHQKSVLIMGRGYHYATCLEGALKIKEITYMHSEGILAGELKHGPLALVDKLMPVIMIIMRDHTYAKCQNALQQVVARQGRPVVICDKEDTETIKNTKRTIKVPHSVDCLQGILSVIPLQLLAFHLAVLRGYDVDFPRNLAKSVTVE

[14] = target: NAD(P)H dehydrogenase [quinone] 1 (Homo sapiens) (UniProt P15559); experiment: Binding affinity to NQO1 in human NCI-H23 cells at 1 uM by mass spectrometry based pull down assay; type: cell-based
Chain of NAD(P)H dehydrogenase [quinone] 1 (Homo sapiens) (P15559 whole entry): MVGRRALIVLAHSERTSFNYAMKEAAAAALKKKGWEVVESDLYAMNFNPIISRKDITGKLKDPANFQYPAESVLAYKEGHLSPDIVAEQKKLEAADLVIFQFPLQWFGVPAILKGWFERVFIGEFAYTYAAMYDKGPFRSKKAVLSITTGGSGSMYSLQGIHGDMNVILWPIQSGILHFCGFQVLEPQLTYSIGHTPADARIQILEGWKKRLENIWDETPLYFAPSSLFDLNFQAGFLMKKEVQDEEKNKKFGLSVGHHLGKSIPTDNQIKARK

[15] = target: DnaJ homolog subfamily B member 6 (Homo sapiens) (UniProt O75190); experiment: Binding affinity to DNAJB6 in human NCI-H358 cells at 1 uM by mass spectrometry based pull down assay; type: cell-based
Chain of DnaJ homolog subfamily B member 6 (Homo sapiens) (O75190 whole entry): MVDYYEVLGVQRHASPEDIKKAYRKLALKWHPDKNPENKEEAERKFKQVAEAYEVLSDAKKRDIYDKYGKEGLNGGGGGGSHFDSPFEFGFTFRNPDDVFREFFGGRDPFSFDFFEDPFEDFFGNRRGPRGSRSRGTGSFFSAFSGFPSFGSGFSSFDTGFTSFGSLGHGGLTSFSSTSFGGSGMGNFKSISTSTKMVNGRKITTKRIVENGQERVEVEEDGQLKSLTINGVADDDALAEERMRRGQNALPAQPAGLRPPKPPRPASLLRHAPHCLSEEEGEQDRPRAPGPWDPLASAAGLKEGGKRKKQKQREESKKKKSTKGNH

[16] = target: Serine/threonine-protein kinase Chk2 (Homo sapiens) (UniProt O96017); experiment: Binding affinity to CHEK2 in human NCI-H23 cells at 1 uM by mass spectrometry based pull down assay; type: cell-based
[17] = target: Dual specificity mitogen-activated protein kinase kinase 1 (Homo sapiens) (UniProt Q02750); experiment: Binding affinity to MAP2K1 in human NCI-H358 cells at 1 uM by mass spectrometry based pull down assay; type: cell-based
Chain of Dual specificity mitogen-activated protein kinase kinase 1 (Homo sapiens) (Q02750 whole entry, the tested form may be a part): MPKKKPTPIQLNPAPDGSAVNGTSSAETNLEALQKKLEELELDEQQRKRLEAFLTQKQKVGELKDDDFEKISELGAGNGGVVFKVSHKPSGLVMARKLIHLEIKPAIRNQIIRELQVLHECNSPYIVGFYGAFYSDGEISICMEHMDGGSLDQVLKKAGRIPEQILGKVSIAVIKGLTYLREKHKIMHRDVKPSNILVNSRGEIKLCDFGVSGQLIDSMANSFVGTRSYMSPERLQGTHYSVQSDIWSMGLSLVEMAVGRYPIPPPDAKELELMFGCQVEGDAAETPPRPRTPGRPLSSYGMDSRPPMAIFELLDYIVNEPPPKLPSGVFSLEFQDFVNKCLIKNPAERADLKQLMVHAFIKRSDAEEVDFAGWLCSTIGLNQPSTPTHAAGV

[18] = target: Transmembrane protein 263 (Homo sapiens) (UniProt Q8WUH6); experiment: Binding affinity to TMEM263 in human NCI-H23 cells at 1 uM by mass spectrometry based pull down assay; type: cell-based
[19] = target: Inter-alpha-trypsin inhibitor heavy chain H2 (Homo sapiens) (UniProt P19823); experiment: Binding affinity to ITIH2 in human NCI-H23 cells at 1 uM by mass spectrometry based pull down assay; type: cell-based
[20] = target: Dual specificity mitogen-activated protein kinase kinase 1 (Homo sapiens) (UniProt Q02750); experiment: Inhibition of full length human MEK1 (1 to 393 residues) expressed in mammalian expression system assessed as enzyme activity at 1 uM by KINOMEScan assay relative to control; design: scale not given: the % may be the effect or the level left
Summary of the method: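 In vitro ATP-site competition binding assay (KinomeScan) across a panel of 456 kinases. Compound was tested at 1 and 10 μM. The read-out is the binding inhibition score relative to control.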

[21] = target: T1, Serine/threonine-protein kinase D2 (Homo sapiens) (UniProt Q9BZL6); experiment: Inhibition of human PRKD2 (519 to 838 residues) expressed in bacterial expression system assessed as enzyme activity at 10 uM by KINOMEScan assay relative to control; design: scale not given: the % may be the effect or the level left
T1 sequence (whole entry): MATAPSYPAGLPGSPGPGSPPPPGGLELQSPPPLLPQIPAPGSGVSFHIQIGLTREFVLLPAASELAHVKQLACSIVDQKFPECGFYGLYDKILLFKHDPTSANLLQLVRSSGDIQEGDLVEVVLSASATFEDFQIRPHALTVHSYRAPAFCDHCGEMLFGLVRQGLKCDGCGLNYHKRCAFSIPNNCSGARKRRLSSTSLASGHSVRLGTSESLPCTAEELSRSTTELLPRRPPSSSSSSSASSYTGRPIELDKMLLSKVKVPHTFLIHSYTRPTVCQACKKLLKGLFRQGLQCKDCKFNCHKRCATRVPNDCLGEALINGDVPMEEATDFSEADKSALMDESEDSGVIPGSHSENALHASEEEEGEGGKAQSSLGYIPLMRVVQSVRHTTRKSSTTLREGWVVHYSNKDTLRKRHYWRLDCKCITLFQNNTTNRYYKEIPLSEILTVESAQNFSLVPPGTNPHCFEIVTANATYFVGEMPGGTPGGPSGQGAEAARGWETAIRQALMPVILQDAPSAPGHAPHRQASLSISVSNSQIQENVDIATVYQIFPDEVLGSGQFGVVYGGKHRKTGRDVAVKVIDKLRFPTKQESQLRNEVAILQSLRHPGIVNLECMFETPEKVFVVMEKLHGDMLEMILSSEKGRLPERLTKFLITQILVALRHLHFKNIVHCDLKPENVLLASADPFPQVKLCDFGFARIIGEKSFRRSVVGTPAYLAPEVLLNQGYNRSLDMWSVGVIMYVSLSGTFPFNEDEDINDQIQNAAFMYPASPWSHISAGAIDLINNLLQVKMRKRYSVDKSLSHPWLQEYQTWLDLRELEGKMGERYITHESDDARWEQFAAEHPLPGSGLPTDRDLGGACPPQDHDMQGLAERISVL
Summary of the method: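 In vitro ATP-site competition binding assay across a panel of 456 kinases, with compound tested at 1 and 10 μM.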

NCI-H358 = experiment: Antiproliferative activity against human NCI-H358 cells harboring KRAS G12C mutant after 72 hrs by CellTiter-Glo assay; type: functional, cell-based
Summary of the method: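 NCI-H23 or NCI-H358 cells seeded at 2000 cells/well and grown 48 h before drug. Varying doses were added and cells incubated 72 h. Viability was read as CellTiter-Glo luminescence, and growth-inhibition IC50 was calculated from dose-response curves.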

Chain of Thioredoxin-like protein 1 (Homo sapiens) (O43396 whole entry): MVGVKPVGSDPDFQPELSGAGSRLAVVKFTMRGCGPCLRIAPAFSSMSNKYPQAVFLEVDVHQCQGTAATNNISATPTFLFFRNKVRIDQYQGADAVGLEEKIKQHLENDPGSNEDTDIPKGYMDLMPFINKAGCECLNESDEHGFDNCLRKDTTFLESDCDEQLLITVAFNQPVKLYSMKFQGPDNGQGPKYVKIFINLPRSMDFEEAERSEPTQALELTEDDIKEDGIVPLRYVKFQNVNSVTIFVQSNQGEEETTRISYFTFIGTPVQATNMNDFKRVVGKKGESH

SMILES: C=CC(=O)Nc1ccccc1Nc1nc(Nc2ccc(N3CCN(CCOCCOCCOCCNC(=O)CCCC[C@@H]4SC[C@@H]5NC(=O)N[C@@H]54)CC3)cc2)ncc1Cl
- Activity [1]: Active
- Activity [2]: Active
- Activity [3]: Active
- Activity [4]: Active
- Activity [5]: Active
- Activity [6]: Active
- Activity [7]: Active
- Activity [8]: Active
- Activity [9]: Active
- Activity [10]: Active
- Activity [11]: Active
- Activity [12]: Active
- Activity [13]: Active
- Activity [14]: Active
- Activity [15]: Active
- Activity [16]: Active
- Activity [17]: Active
- Activity [18]: Active
- Activity [19]: Active

SMILES: COc1cc(O)c2c(c1)/C=C/C[C@H](O)[C@H](O)C(=O)/C=C\C[C@H](C)OC2=O
- Activity [20]: 0.65%
- Activity [21]: 2.5%

SMILES: C=CC(=O)Nc1ccccc1Nc1nc(Nc2ccc(N3CCN(C)CC3)cc2)ncc1Cl
- Activity (NCI-H358): Active
